Laboratory results as given in article PMC6263297 (Drug Design, Development and Therapy, 2018).
Where two headings read alike, the source gives them in different places.

Columns and labels:
[1] = Safety assessment: treatment-related adverse events; type: in vivo, human (healthy Chinese volunteers)
Method in brief: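 The same 12 volunteers received three single-dose periods (0.25, 0.375, 0.5 mg orally after >10 h fast, 10-day washouts), then 0.375 mg once daily for 11 days. Adverse events were collected by interview and monitoring and graded for relation to treatment (probably/possibly). Vital signs, physical examination, clinical laboratory tests and ECG were done at screening and at study completion.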

[2] = system: acute exacerbations of COPD; conditions: treated over 4 weeks; cited from earlier work
[3] = system: patients with asthma; conditions: oral 0.10, 0.25, and 0.50 mg once daily; cited from earlier work
[4] = type: in vivo, human (healthy Chinese volunteers); conditions: single doses over the range 0.25–0.50 mg
[5] = cited from earlier work
[6] = cited from earlier work; remark: listed apart in the source
[7] = system: PDE4 enzyme; conditions: in vitro; cited from earlier work
[8] = single and multiple oral doses, all subjects
[9] = single- and multiple-dose studies together
[10] = after receiving 0.5 mg roflumilast

Question: With `O=C(Nc1c(Cl)cncc1Cl)c1ccc(OC(F)F)c(OCC2CC2)c1` [Roflumilast] as the compound, how does the “number of TRAEs reported” value ([1]; 0.25 mg single dose) read?
Answer: The value was “Seven”.

Question: What about the “number of TRAEs reported” value ([1]; 0.375 mg multiple doses) of the same compound?
Answer: The value was 25.

Question: What about the serious adverse events ([1]; across the trial) of the same compound?
Answer: The serious adverse events was “no serious adverse events”.

Question: And the “overall safety and tolerability” value ([1]; healthy Chinese volunteers, single doses 0.25–0.5 mg and multiple doses 0.375 mg)?
Answer: Its value is “safe and well-tolerated”.

Question: What about the “Any adverse event: number of subjects (%) reporting TRAEs” value ([1]; multiple doses 0.375 mg (n=12)) of the same compound?
Answer: The value was 12 subjects (%).

Question: And the “number of TRAEs of moderate degree” value ([1]; presenting as acute gastroenteritis)?
Answer: The value was “one”.

Question: What about the “number of TRAEs of severe degree” value ([1]; presenting as diarrhea) of the same compound?
Answer: Its value is “one”.

Question: And the “Diarrhea, share of subjects” value [1, 8]?
Answer: Its value is 30.8%.

Question: What about the “Dizziness, share of subjects” value [1, 8] of the same compound?
Answer: Its value is 53.8%.

Question: What about the “Elevated creatine kinase level, share of subjects” value [1, 8] of the same compound?
Answer: Its value is 15.4%.

Question: And the “Elevated total bilirubin level, share of subjects” value [1, 8]?
Answer: The value was 15.4%.

Question: And the “Headache, share of subjects” value [1, 8]?
Answer: The value was 23.1%.

Question: What about the “Nausea, share of subjects” value [1, 8] of the same compound?
Answer: The value was 53.8%.

Question: And the “Upper respiratory tract infection, share of subjects” value [1, 8]?
Answer: Its value is 23.1%.

Question: And the “number of TRAEs of mild degree” value [1, 9]?
Answer: Its value is “Forty-six”.

Question: And the “total number of treatment-related adverse events” value [1, 9]?
Answer: Its value is 48.

Question: And the “percentage of sputum neutrophils” value [2]?
Answer: Its value is “statistically significant greater reduction”.

Question: What about the sputum myeloperoxidase concentration [2] of the same compound?
Answer: Its sputum myeloperoxidase concentration is “statistically significant greater reduction”.

Question: And the “effect on forced expiratory volume in 1 second” value [3]?
Answer: The value was “statistically significant effects with dose-related increases from baseline”.

Question: What about the “mean t1/2 over the three single-dose groups” value [4] of the same compound?
Answer: Its value is ~ 20 hours.

Question: And the “effective half-life (t1/2)” value ([5]; after dosing of 0.5 mg roflumilast)?
Answer: Its value is 8 to 31 h.

Question: What about the “effect of food intake on Cmax (decrease)” value ([5]; food intake) of the same compound?
Answer: The value was ~ 40%.

Question: What about the “effect of food intake on Tmax (delay)” value ([5]; food intake) of the same compound?
Answer: The value was 1 h.

Question: And the “effect of food intake on the total inhibitory activity of PDE4” value ([5]; food intake)?
Answer: Its value is “does not affect”.

Question: What about the “number of AEs reported” value ([6]; 15 subjects after receiving 0.5 mg roflumilast) of the same compound?
Answer: Its value is 59.

Question: And the “Abdominal discomfort, share of subjects” value [6, 10]?
Answer: Its value is 20%.

Question: And the “Headache, share of subjects” value [6, 10]?
Answer: Its value is 46.7%.

Question: What about the “Nausea, share of subjects” value [6, 10] of the same compound?
Answer: Its value is 20%.

Question: What about the “subjects who exited the study because of AEs” value ([6]; of 19 subjects, erectile dysfunction, visual flicker, blurred vision) of the same compound?
Answer: Its value is 2 subjects.

Question: And the “potency upon inhibition of the PDE4 enzyme relative to roflumilast N-oxide” value [7]?
Answer: Its value is “three times more potent”.
